Laboratory results reported in ChEMBL document CHEMBL2407080, “Synthesis and antifungal activities of cyclic octa-lipopeptide burkholdine analogues” (2013).
≈ marks a conversion by molar mass, not a printed value.

Legend:
Type in all cases: functional
Aspergillus oryzae = assay: Antifungal activity against Aspergillus oryzae 1-Murasaki-1 after 24 hrs by two-fold serial dilution method; details: 1-Murasaki-1, 24 h
Outline: (§1)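 Broth twofold serial dilution MIC. Organisms were pre-grown 2 days in YPD broth, and the assay was run in YPD. Compound started at […] in medium with 0.1% DMSO, then serially diluted twofold. Each well was inoculated with about 5.0 × 10³ cells and incubated 24 h at 30 °C. MIC is the lowest concentration with no visible growth.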

[1] = Antifungal activity against Candida viswanathii NBRC10321 after 24 hrs by two-fold serial dilution method; outline: as §1
Saccharomyces cerevisiae = assay: Antifungal activity against Saccharomyces cerevisiae X2180-1A after 24 hrs by two-fold serial dilution method; outline: as §1

Compound	MIC (Aspergillus oryzae)	MIC [1]	MIC (Saccharomyces cerevisiae)
CCCCCCCCCCCCNC(=O)[C@H]1CC(=O)N[C@@H](CO)C(=O)N[C@@H](Cc2ccc(O)cc2)C(=O)N[C@H](CC(N)=O)C(=O)NCC(=O)N[C@@H](CC(N)=O)C(=O)N[C@@H](CO)C(=O)N[C@@H](CC(N)=O)C(=O)N1	800 µg/mL (≈ 785 µM)	> 800 µg/mL	800 µg/mL (≈ 785 µM)
CCCCCCCCCCCCNC(=O)[C@@H]1CC(=O)N[C@H](CO)C(=O)N[C@@H](Cc2ccc(O)cc2)C(=O)N[C@@H](CC(N)=O)C(=O)NCC(=O)N[C@@H](CC(N)=O)C(=O)N[C@@H](CO)C(=O)N[C@@H](CC(N)=O)C(=O)N1	> 800 µg/mL	> 800 µg/mL	400 µg/mL (≈ 392 µM)
NC(=O)C[C@@H]1NC(=O)CNC(=O)[C@H](CC(N)=O)NC(=O)[C@H](Cc2ccc(O)cc2)NC(=O)[C@H](CO)NC(=O)CCNC(=O)[C@H](CC(N)=O)NC(=O)[C@H](CO)NC1=O	> 800 µg/mL	800 µg/mL (≈ 990 µM)	> 800 µg/mL
NC(=O)C[C@@H]1NC(=O)CNC(=O)[C@@H](CC(N)=O)NC(=O)[C@@H](Cc2ccc(O)cc2)NC(=O)[C@@H](CO)NC(=O)CCNC(=O)[C@H](CC(N)=O)NC(=O)[C@H](CO)NC1=O	800 µg/mL (≈ 990 µM)	> 800 µg/mL	800 µg/mL (≈ 990 µM)
CCCCCCCCCCCCNC(=O)[C@@H]1CC(=O)N[C@H](CO)C(=O)N[C@H](Cc2ccc(O)cc2)C(=O)N[C@H](CC(N)=O)C(=O)NCC(=O)N[C@@H](CC(N)=O)C(=O)N[C@@H](CO)C(=O)N[C@@H](CC(N)=O)C(=O)N1	50 µg/mL (≈ 49.1 µM)	800 µg/mL (≈ 785 µM)	25 µg/mL (≈ 24.5 µM)
NC(=O)C[C@@H]1NC(=O)CNC(=O)[C@@H](CC(N)=O)NC(=O)[C@H](Cc2ccc(O)cc2)NC(=O)[C@@H](CO)NC(=O)CCNC(=O)[C@H](CC(N)=O)NC(=O)[C@H](CO)NC1=O	> 800 µg/mL	> 800 µg/mL	800 µg/mL (≈ 990 µM)
CCCCCCCCCCCCNC(=O)[C@H]1CC(=O)N[C@@H](CO)C(=O)N[C@H](Cc2ccc(O)cc2)C(=O)N[C@@H](CC(N)=O)C(=O)NCC(=O)N[C@@H](CC(N)=O)C(=O)N[C@@H](CO)C(=O)N[C@@H](CC(N)=O)C(=O)N1	> 800 µg/mL	> 800 µg/mL	800 µg/mL (≈ 785 µM)
CCCCCCCCCCCCNC(=O)[C@H]1CC(=O)N[C@H](CO)C(=O)N[C@@H](Cc2ccc(O)cc2)C(=O)N[C@H](CC(N)=O)C(=O)NCC(=O)N[C@@H](CC(N)=O)C(=O)N[C@@H](CO)C(=O)N[C@@H](CC(N)=O)C(=O)N1	400 µg/mL (≈ 392 µM)	> 800 µg/mL	400 µg/mL (≈ 392 µM)
CCCCCCCCCCCCNC(=O)[C@@H]1CC(=O)N[C@@H](CO)C(=O)N[C@H](Cc2ccc(O)cc2)C(=O)N[C@@H](CC(N)=O)C(=O)NCC(=O)N[C@@H](CC(N)=O)C(=O)N[C@@H](CO)C(=O)N[C@@H](CC(N)=O)C(=O)N1	400 µg/mL (≈ 392 µM)	800 µg/mL (≈ 785 µM)	> 800 µg/mL
C[C@@H]1[C@H](O)[C@@H](C)/C=C/C=C/C=C/C=C/C=C/C=C/C=C/[C@H](O[C@@H]2O[C@H](C)[C@@H](O)[C@H](N)[C@@H]2O)C[C@@H]2O[C@](O)(C[C@@H](O)C[C@@H](O)[C@H](O)CC[C@@H](O)C[C@@H](O)CC(=O)O[C@H]1C)C[C@H](O)[C@H]2C(=O)O [AMPHOTERICIN B]			0.8 µg/mL (≈ 0.866 µM)
CCCCCCCCCCCCNC(=O)[C@H]1CC(=O)N[C@H](CO)C(=O)N[C@@H](Cc2ccc(O)cc2)C(=O)N[C@@H](CC(N)=O)C(=O)NCC(=O)N[C@@H](CC(N)=O)C(=O)N[C@@H](CO)C(=O)N[C@@H](CC(N)=O)C(=O)N1	> 800 µg/mL	> 800 µg/mL	400 µg/mL (≈ 392 µM)
CCCCCCCCCCCCNC(=O)[C@H]1CC(=O)N[C@H](CO)C(=O)N[C@H](Cc2ccc(O)cc2)C(=O)N[C@@H](CC(N)=O)C(=O)NCC(=O)N[C@@H](CC(N)=O)C(=O)N[C@@H](CO)C(=O)N[C@@H](CC(N)=O)C(=O)N1	800 µg/mL (≈ 785 µM)	> 800 µg/mL	800 µg/mL (≈ 785 µM)
CCCCCCCCCCCCNC(=O)[C@@H]1CC(=O)N[C@@H](CO)C(=O)N[C@@H](Cc2ccc(O)cc2)C(=O)N[C@H](CC(N)=O)C(=O)NCC(=O)N[C@@H](CC(N)=O)C(=O)N[C@@H](CO)C(=O)N[C@@H](CC(N)=O)C(=O)N1	400 µg/mL (≈ 392 µM)	800 µg/mL (≈ 785 µM)	> 800 µg/mL
CCCCCCCCCCC[C@H](O)[C@H](O)[C@H](O)C[C@H]1CC(=O)N[C@@H](CO)C(=O)N[C@H]([C@H](O)c2ccc(O)cc2)C(=O)N[C@H](CC(N)=O)C(=O)NCC(=O)N[C@@H](CC(N)=O)C(=O)N[C@@H](CO)C(=O)N[C@@H]([C@H](O)C(N)=O)C(=O)N1			1.6 µg/mL (≈ 1.46 µM)
CCCCCCCCCCCCNC(=O)[C@@H]1CC(=O)N[C@H](CO)C(=O)N[C@@H](Cc2ccc(O)cc2)C(=O)N[C@H](CC(N)=O)C(=O)NCC(=O)N[C@@H](CC(N)=O)C(=O)N[C@@H](CO)C(=O)N[C@@H](CC(N)=O)C(=O)N1	100 µg/mL (≈ 98.1 µM)	400 µg/mL (≈ 392 µM)	50 µg/mL (≈ 49.1 µM)
CCCCCCCCCCCCNC(=O)[C@H]1CC(=O)N[C@H](CO)C(=O)N[C@H](Cc2ccc(O)cc2)C(=O)N[C@H](CC(N)=O)C(=O)NCC(=O)N[C@@H](CC(N)=O)C(=O)N[C@@H](CO)C(=O)N[C@@H](CC(N)=O)C(=O)N1	800 µg/mL (≈ 785 µM)	> 800 µg/mL	400 µg/mL (≈ 392 µM)
CCCCCCCCCCCCNC(=O)[C@H]1CC(=O)N[C@@H](CO)C(=O)N[C@H](Cc2ccc(O)cc2)C(=O)N[C@H](CC(N)=O)C(=O)NCC(=O)N[C@@H](CC(N)=O)C(=O)N[C@@H](CO)C(=O)N[C@@H](CC(N)=O)C(=O)N1	100 µg/mL (≈ 98.1 µM)	> 800 µg/mL	50 µg/mL (≈ 49.1 µM)
CCCCCCCCCCCCNC(=O)[C@@H]1CC(=O)N[C@H](CO)C(=O)N[C@H](Cc2ccc(O)cc2)C(=O)N[C@@H](CC(N)=O)C(=O)NCC(=O)N[C@@H](CC(N)=O)C(=O)N[C@@H](CO)C(=O)N[C@@H](CC(N)=O)C(=O)N1	800 µg/mL (≈ 785 µM)	> 800 µg/mL	> 800 µg/mL
CCCCCCCCCCCCNC(=O)[C@H]1CC(=O)N[C@@H](CO)C(=O)N[C@@H](Cc2ccc(O)cc2)C(=O)N[C@@H](CC(N)=O)C(=O)NCC(=O)N[C@@H](CC(N)=O)C(=O)N[C@@H](CO)C(=O)N[C@@H](CC(N)=O)C(=O)N1	> 800 µg/mL	> 800 µg/mL	200 µg/mL (≈ 196 µM)
CCCCCCCCCCCCNC(=O)[C@@H]1CC(=O)N[C@@H](CO)C(=O)N[C@H](Cc2ccc(O)cc2)C(=O)N[C@H](CC(N)=O)C(=O)NCC(=O)N[C@@H](CC(N)=O)C(=O)N[C@@H](CO)C(=O)N[C@@H](CC(N)=O)C(=O)N1	400 µg/mL (≈ 392 µM)	> 800 µg/mL	800 µg/mL (≈ 785 µM)
CCCCCCCCCCCCNC(=O)[C@@H]1CC(=O)N[C@@H](CO)C(=O)N[C@@H](Cc2ccc(O)cc2)C(=O)N[C@@H](CC(N)=O)C(=O)NCC(=O)N[C@@H](CC(N)=O)C(=O)N[C@@H](CO)C(=O)N[C@@H](CC(N)=O)C(=O)N1	200 µg/mL (≈ 196 µM)	> 800 µg/mL	800 µg/mL (≈ 785 µM)
